Data: ChEMBL document CHEMBL3227923, “Conformational analysis of podophyllotoxin and its congeners. Structure--activity relationship in microtubule assembly” (J Med Chem, 1979)

Species on record: Gallus gallus
Assay: Inhibition of chicken brain microtubule polymerization after 30 mins
Method in brief: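 Chicken brain microtubule assembly in vitro at 37 °C and neutral pH over a 30-min incubation. ID50 is the drug concentration giving 50% inhibition of assembly, averaged from triplicate experiments (standard deviation <15%).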

Structure (SMILES) | ID50
COc1cc([C@@H]2c3cc4c(cc3[C@H](O)[C@H]3CSC[C@H]23)OCO4)cc(OC)c1OC | 10 µM
COc1cc([C@@H]2c3cc4c(cc3[C@H](O)[C@H]3COC(=O)[C@@H]23)OCO4)cc(OC)c1OC | 30 µM
COc1cc([C@@H]2c3cc4c(cc3C[C@H]3COC[C@@H]32)OCO4)cc(OC)c1OC | 0.8 µM
COc1cc([C@@H]2c3cc4c(cc3C[C@H]3COC(=O)[C@@H]32)OCO4)cc(OC)c1OC | 0.5 µM
COc1cc([C@@H]2c3cc4c(cc3[C@@H](O)[C@H]3COC(=O)[C@H]23)OCO4)cc(OC)c1OC | 5 µM
COc1cc([C@@H]2c3cc4c(cc3[C@H](O)[C@H]3COC(=O)[C@H]23)OCO4)cc(OC)c1OC | 0.6 µM
COc1cc([C@@H]2c3cc4c(cc3C[C@H]3CS(=O)(=O)C[C@@H]32)OCO4)cc(OC)c1OC | > 100 µM
COc1cc([C@@H]2c3cc4c(cc3[C@H](O)[C@H]3CS(=O)(=O)C[C@H]23)OCO4)cc(OC)c1OC | > 100 µM
COc1cc([C@@H]2c3cc4c(cc3C[C@H]3CSC[C@@H]32)OCO4)cc(OC)c1OC | 10 µM
COc1cc([C@@H]2c3cc4c(cc3C[C@H]3CCC[C@@H]32)OCO4)cc(OC)c1OC | 5 µM
COc1cc([C@@H]2c3cc4c(cc3[C@H](O)[C@H]3COC[C@H]23)OCO4)cc(OC)c1OC | 1 µM
